We go through eight compounds from ChEMBL document CHEMBL4477243, “Discovery and SAR of a novel series of potent, CNS penetrant M4 PAMs based on a non-enolizable ketone core: Challenges in disposition” (Bioorg Med Chem Lett, 2016).

Data set [1] addresses T1, Muscarinic acetylcholine receptor M4 (Homo sapiens, UniProt P08173).
T1 sequence (P08173 whole entry): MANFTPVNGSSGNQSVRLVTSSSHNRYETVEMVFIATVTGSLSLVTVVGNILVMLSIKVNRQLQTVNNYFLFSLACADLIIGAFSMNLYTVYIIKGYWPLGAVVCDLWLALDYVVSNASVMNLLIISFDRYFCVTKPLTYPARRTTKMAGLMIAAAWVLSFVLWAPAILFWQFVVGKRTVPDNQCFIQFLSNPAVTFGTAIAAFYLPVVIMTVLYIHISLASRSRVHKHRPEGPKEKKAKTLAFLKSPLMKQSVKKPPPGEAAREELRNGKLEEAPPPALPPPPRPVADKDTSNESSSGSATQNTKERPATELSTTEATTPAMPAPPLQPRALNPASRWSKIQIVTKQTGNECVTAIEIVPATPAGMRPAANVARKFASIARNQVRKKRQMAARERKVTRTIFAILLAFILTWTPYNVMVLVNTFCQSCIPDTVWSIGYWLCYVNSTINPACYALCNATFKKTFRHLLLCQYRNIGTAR
The data set is described as follows: Positive allosteric modulation activity at human M4 receptor expressed in CHO cells co-expressing Gqi5 protein assessed as potentiation of EC20 acetyl choline-induced response by calcium mobilization assay. The data set is classed as functional, cell-based. The procedure, abridged: (§1)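 Calcium mobilization in CHO cells stably co-expressing human or rat M4 with the chimeric Gqi5 protein. Test compound given with a fixed EC20 concentration of acetylcholine. Potency reported as EC50; efficacy as % of the acetylcholine maximum. Means of three independent experiments, each in triplicate.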

Data set [2] addresses T2, Muscarinic acetylcholine receptor M4 (Homo sapiens) (UniProt P08173).
T2 sequence (whole entry): T1 sequence (P08173 whole entry)
In words: Positive allosteric modulation activity at human M4 receptor expressed in CHO cells co-expressing Gqi5 protein assessed as potentiation of EC20 acetyl choline-induced response by calcium mobilization assay relative to acetylcholine. The data set is classed as functional, cell-based. The method in brief:
as §1

Data set [3] deals with T3, Muscarinic acetylcholine receptor M4 (Rattus norvegicus, UniProt P08485).
T3 sequence (P08485 whole entry): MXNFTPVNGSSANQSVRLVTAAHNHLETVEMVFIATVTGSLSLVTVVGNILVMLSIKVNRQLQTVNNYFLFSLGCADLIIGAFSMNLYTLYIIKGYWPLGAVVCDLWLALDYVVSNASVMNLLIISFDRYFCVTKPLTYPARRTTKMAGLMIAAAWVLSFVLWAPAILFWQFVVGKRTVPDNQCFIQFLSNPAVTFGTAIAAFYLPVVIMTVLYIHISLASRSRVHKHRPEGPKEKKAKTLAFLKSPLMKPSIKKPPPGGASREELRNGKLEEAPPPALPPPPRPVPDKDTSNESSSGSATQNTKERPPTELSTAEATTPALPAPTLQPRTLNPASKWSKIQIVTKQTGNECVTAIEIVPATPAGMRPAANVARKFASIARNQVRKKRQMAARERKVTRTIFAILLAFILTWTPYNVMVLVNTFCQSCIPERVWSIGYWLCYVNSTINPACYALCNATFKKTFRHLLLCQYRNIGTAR
The data set is described as follows: Positive allosteric modulation activity at rat M4 receptor expressed in CHO cells co-expressing Gqi5 protein assessed as potentiation of EC20 acetyl choline-induced response by calcium mobilization assay. The data set is classed as functional, cell-based. The method in brief: as §1

For data set [4], the target named is T4, Muscarinic acetylcholine receptor M4 (Rattus norvegicus) (UniProt P08485).
T4 sequence (whole entry): T3 sequence (P08485 whole entry)
The data set is described as follows: Positive allosteric modulation activity at rat M4 receptor expressed in CHO cells co-expressing Gqi5 protein assessed as potentiation of EC20 acetyl choline-induced response by calcium mobilization assay relative to acetylcholine. The data set is classed as functional, cell-based. The procedure, abridged:
as §1
On the technique in general: Calcium flux is commonly read through the fluorescence of an indicator in the cells.

Data set [5] concerns the target T5, Muscarinic acetylcholine receptor M5 (Homo sapiens) (UniProt P08912).
T5 sequence (whole entry): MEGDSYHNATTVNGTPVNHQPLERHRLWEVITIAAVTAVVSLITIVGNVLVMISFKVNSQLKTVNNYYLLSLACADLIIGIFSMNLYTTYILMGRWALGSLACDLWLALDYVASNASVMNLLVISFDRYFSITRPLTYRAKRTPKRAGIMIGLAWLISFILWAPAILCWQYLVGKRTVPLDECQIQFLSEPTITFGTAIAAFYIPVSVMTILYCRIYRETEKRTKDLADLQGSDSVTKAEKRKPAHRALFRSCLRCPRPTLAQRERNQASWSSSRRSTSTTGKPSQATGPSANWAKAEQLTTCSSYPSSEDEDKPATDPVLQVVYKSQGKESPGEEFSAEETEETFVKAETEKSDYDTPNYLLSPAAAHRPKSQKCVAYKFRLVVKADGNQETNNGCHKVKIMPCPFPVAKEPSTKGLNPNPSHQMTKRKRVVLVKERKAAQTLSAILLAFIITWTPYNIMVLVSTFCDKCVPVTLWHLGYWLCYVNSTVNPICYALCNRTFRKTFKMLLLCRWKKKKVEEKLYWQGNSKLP
In words: Positive allosteric modulation activity at human M5 receptor.

A short description of data set [6]: Fraction unbound in human plasma. The data set is classed as ADME, cell-free. The procedure, abridged:
(§2)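 Plasma protein binding, reported as fraction unbound in rat and human plasma. Single experiment (n=1) run in triplicate.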

The nature of data set [7]: Fraction unbound in rat plasma. The data set is classed as ADME, cell-free. The method in brief: as §2
The nature of data set [8]: Intrinsic clearance in human microsomes. The data set is classed as ADME, Microsome. The method in brief: (§3)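 Hepatic microsomal intrinsic clearance, from which predicted hepatic clearance was derived. Single experiment (n=1) run in triplicate.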
The nature of data set [9]: Intrinsic clearance in rat microsomes. The data set is classed as ADME, Microsome. The procedure, abridged: as §3
Data set [10] deals with Cytochrome P450. The data set is described as follows: Inhibition of Cytochrome P450 (unknown origin). The data set is classed as ADME, protein assay. Particulars: human.
Data set [11] addresses T6, Cytochrome P450 1A2 (Homo sapiens, UniProt P05177).
T6 sequence (P05177 whole entry): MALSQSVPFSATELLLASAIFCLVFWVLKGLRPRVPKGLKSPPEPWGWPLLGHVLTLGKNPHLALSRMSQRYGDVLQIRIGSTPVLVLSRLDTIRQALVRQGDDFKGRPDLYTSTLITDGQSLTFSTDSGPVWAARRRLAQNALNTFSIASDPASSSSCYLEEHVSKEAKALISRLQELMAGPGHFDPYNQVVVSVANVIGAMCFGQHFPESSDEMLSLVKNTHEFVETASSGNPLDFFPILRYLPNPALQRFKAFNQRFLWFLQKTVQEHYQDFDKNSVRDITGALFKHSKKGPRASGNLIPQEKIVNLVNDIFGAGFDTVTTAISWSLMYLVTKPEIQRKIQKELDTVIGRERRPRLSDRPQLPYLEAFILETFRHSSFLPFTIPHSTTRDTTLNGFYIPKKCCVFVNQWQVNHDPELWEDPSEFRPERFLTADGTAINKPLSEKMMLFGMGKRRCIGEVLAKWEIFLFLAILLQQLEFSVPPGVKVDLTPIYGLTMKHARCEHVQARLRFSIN
In words: Inhibition of CYP1A2 (unknown origin). The data set is classed as ADME.

A short description of data set [12]: Selectivity ratio of EC50 for rat M4 receptor expressed in CHO cells co-expressing Gqi5 protein to EC50 for human M4 receptor expressed in CHO cells co-expressing Gqi5 protein. The data set is classed as cell-based.
The nature of data set [13]: Drug metabolism in cryopreserved rat hepatocytes assessed as secondary alcohol 18 formation. The data set is classed as ADME, cell-based, Hepatocyte.
The nature of data set [14]: Drug metabolism in cryopreserved human hepatocytes assessed as secondary alcohol 18 formation. The data set is classed as ADME, cell-based, Hepatocyte.
Data set [15] in a line: Ratio of drug level in Sprague-Dawley rat brain to plasma at 0.2 to 0.25 mg/kg, iv administered as cassette dose measured 0.25 hrs post dose. The data set is classed as ADME, organism-based. Particulars: brain and plasma. The procedure, abridged:
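Male Sprague-Dawley rats (n=1) received an IV cassette dose of 0.20-0.25 mg/kg. Brain and plasma sampled 0.25 hr post-administration. Total brain:plasma partition coefficient (Kp) measured; unbound coefficient (Kp,uu) calculated.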

Data set [16] can be described thus: Drug level in cryopreserved rat hepatocytes treated with (3-amino-4,6-dimethylthieno[2,3-b]pyridin-2-yl)(pyridin-4-yl)methanone assessed as compound formation. The data set is classed as ADME, cell-based, Hepatocyte.
Data set [17] can be described thus: Drug level in cryopreserved human hepatocytes treated with (3-amino-4,6-dimethylthieno[2,3-b]pyridin-2-yl)(pyridin-4-yl)methanone assessed as compound formation. The data set is classed as ADME, cell-based, Hepatocyte.

Active and inactive are the calls of the source. The rule behind the calls is not given here.

What is called fraction unbound is free concentration divided by total concentration. A low value points to little free substance. Usually CLint scaled stands for the rate of metabolic loss divided by the concentration. Higher therefore signals faster metabolism. For the compound `Cc1nc2sc(C(=O)c3ccccc3)c(N)c2c(C)c1C`, the EC50 in [1] (read-out: EC50) is 120 to 138 nM; in data set [1] (read-out: pEC50 (converted)), 138 nM; in data set [3] (read-out: EC50), 76 to 145 nM; in data set [3] (read-out: pEC50 (converted)) it was 145 nM. Besides, the %max in data set [2] lay in the range of 76 to 76.8%; in data set [4] it was 71 to 80.5%. Moreover, the result in data set [5] was inactive. In addition, the results for the fraction unbound in data set [6] and in [7] were 0.007 and 0.008, respectively. Also, the figures for the CLint scaled in [8] and in [9] were 429 mL/min/kg and 2070 mL/min/kg, respectively.
What is called Kp is tissue or fluid exposure divided by exposure in the circulation. With `Cc1cc(C)c2c(N)c(C(=O)c3ccncc3)sc2n1`, the EC50 in [1] (read-out: EC50) stood at 589 nM; in data set [3] (read-out: EC50), 2240 nM. The %max in data set [2] stood at 71%; in data set [4], 64%. In addition, the results for the “inhibition (INH)” value in data set [10] and in data set [11] were “Not Active” and “Active”, respectively. For the same compound, the Ratio EC50 in data set [12] lay in the range of 4 to 7. For the same compound, the fraction unbound in data set [6] and in [7] was 0.005 to 0.18 in each case. In addition, the Drug metabolism result in data set [13] and in data set [14] was “Metabolite_Detected” in each case. Further, the Kp at 0.25 h in [15] lay within 0.83 to 6.95.
Turning to `Cc1cc(C)c2c(N)c(C(O)c3ccncc3)sc2n1` (centres undefined), the EC50 in data set [1] (read-out: EC50) and in [3] (read-out: EC50) was more than 10000 nM throughout. Also, the Drug metabolism result in [16] and in data set [17] was “Metabolite_Detected” throughout.
For the compound `COc1ccc(C(=O)c2sc3nnc(C)c(C)c3c2N)cc1`, the EC50 in data set [1] (read-out: EC50) came to 646 nM; in data set [3] (read-out: EC50), 1450 nM. Also, the %max in [2] is 63%; in data set [4], 70%. The “inhibition (INH)” value is given as “Not Active” in [10] and “Active” in data set [11]. The fraction unbound in data set [6] and in data set [7] was 0.005 to 0.18 each time. In addition, in [15], the Kp at 0.25 h was in the range of 0.83 to 6.95.
As for `Cc1nnc2sc(C(=O)c3ccc(F)cc3F)c(N)c2c1C`, the figures for the EC50 in data set [1] (read-out: EC50) and in data set [3] (read-out: EC50) were 331 nM and 380 nM, respectively. For the same compound, the %max in data set [2] stood at 55%; in data set [4], 66%. For the same compound, the “inhibition (INH)” value is given as “Not Active” in data set [10] and “Active” in data set [11]. Moreover, the fraction unbound in data set [6] and in [7] was 0.005 to 0.18 throughout. For the same compound, the Kp at 0.25 h in [15] was 0.83 to 6.95.
On to `Cc1cc(C)c2c(N)c(C(=O)c3ccc(F)cc3F)sc2n1`, for which the EC50 was 562 nM in data set [1] (read-out: EC50) and 3980 nM in [3] (read-out: EC50). Also, the %max in data set [2] came to 39%; in [4] it was 35%. The “inhibition (INH)” value is given as “Not Active” in data set [10] and “Active” in [11]. In data set [12], the Ratio EC50 lay within 4 to 7. The fraction unbound in data set [6] and in data set [7] was 0.005 to 0.18 each time. Moreover, the Kp at 0.25 h in data set [15] fell in the range of 0.83 to 6.95.
On to `Nc1c(C(=O)c2ccncc2)sc2nc(O)c3c(c12)CCCC3`, for which the EC50 in data set [1] (read-out: EC50) was 37 nM; in data set [1] (read-out: pEC50 (converted)), 75.9 nM; in data set [3] (read-out: EC50), 182 nM. For the same compound, the %max in [2] is 63.8%; in data set [4], 52.7%. Moreover, the figures for the “inhibition (INH)” value in data set [10] and in data set [11] were “Not Active” and “Active”, respectively. Besides, the fraction unbound in data set [6] and in data set [7] was 0.005 to 0.18 in each case. For the same compound, in data set [15], the concentration ratio (Kp) at 0.25 h is 0.83 to 6.95.
With `COc1ccc(C(=O)c2sc3nc(C)cc(C)c3c2N)cc1`, the figures for the EC50 in data set [1] (read-out: EC50) and in data set [3] (read-out: EC50) were 479 nM and 490 nM, respectively. Also, the %max in data set [2] stood at 48%; in [4], 54%. The “inhibition (INH)” value in data set [10] was “Not Active”; in data set [11] it was “Active”. In addition, the fraction unbound in data set [6] and in data set [7] was 0.005 to 0.18 throughout. For the same compound, in [15], the Kp at 0.25 h fell in the range of 0.83 to 6.95.
